Active and inactive are the calls of the source. The rule behind the calls is not given here.
Columns and labels:
Nucleic Acid [1] = assay: Ratio of acridine orange K to compound K for calf thymus DNA by spectrofluorimetry based McGhee von Hippel method; format: nucleic-acid assay; conditions: Bos taurus
L1210 [2] = assay: Cytotoxicity against mouse L1210 cells after 48 hrs by MTT assay; format: functional, cell-based; conditions: L1210, 48 h
Summary of the method: (§1)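 HL-60, L1210 and A2780 cells were grown in RPMI 1640 with 10% FBS, penicillin and streptomycin at 37 °C, 5% CO₂; HL-60 and A2780 medium also had 2 mM glutamine. Cells were exposed to 0–30 µM for 48 or 72 h. Viability was read by MTT microculture tetrazolium assay and IC50 was determined.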

HL-60 [3] = assay: Decrease in intracellular glutathione level in human HL60 cells at 2 uM after 2 hrs by spectrophotometric analysis; format: functional, cell-based
A2780 [4] = assay: Cytotoxicity against human A2780 cells after 72 hrs by MTT assay; format: functional, cell-based; conditions: A2780, 72 h; summary of the method: as §1
Nucleic Acid [5] = assay: Binding affinity to calf thymus DNA assessed as melting temperature at 5 uM at pH 7.1 by thermal denaturation assay; format: nucleic-acid assay; conditions: Bos taurus
HL-60 [6] = assay: Induction of necrosis in human HL60 cells assessed as cell shrinking at 5 uM after 24 hrs by propidium iodide staining based fluorescence microscopy; format: functional
HL-60 [7] = assay: Decrease in intracellular glutathione level in human HL60 cells at 2 uM after 24 hrs by spectrophotometric analysis; format: functional, cell-based
L1210 [8] = assay: Cytotoxicity against mouse L1210 cells after 72 hrs by MTT assay; format: functional, cell-based; conditions: L1210, 72 h; summary of the method: as §1
Nucleic Acid [9] = assay: Binding affinity to calf thymus DNA assessed as hypochromicity at 25 uM by UV-visible spectrophotometry; format: nucleic-acid assay; conditions: Bos taurus
Summary of the method: (§2)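 Absorption spectra were taken in 0.01 M Tris buffer, pH 7.4. Compounds were diluted from DMSO stock to a final 25 µM. Sonicated calf thymus DNA in TE buffer was added at 0–30 µM bp, with concentration set by A260. Shift of λmax (free vs bound) and % hypochromicity were recorded.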

A2780 [10] = assay: Drug uptake in human A2780 cells at 5 uM after 4 hrs by Hoechst staining based fluorescence microscopy; format: ADME, cell-based; conditions: a2780, 4 h
Nucleic Acid [11] = assay: Ratio of proflavine K to compound K for calf thymus DNA by spectrofluorimetry based McGhee von Hippel method; format: nucleic-acid assay; conditions: Bos taurus
HL-60 [12] = assay: Cytotoxicity against human HL60 cells after 72 hrs by MTT assay; format: functional, cell-based; conditions: HL-60, 72 h; summary of the method: as §1
HL-60 [13] = assay: Cytotoxicity against human HL60 cells after 48 hrs by MTT assay; format: functional, cell-based; conditions: HL-60, 48 h; summary of the method: as §1
Nucleic Acid [14] = assay: Binding affinity to calf thymus DNA assessed as binding constant by spectrofluorimetry based McGhee von Hippel method; format: nucleic-acid assay; conditions: Bos taurus
Summary of the method: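 Fluorescence titration used compound at 26.7 µM in 0.01 M Tris buffer (pH 7.4, 24 °C). ctDNA was added stepwise from 0 to 32 µM bp at 2 µM intervals until spectra stopped changing. Excitation was 384 nm and emission was read at 410–470 nm. Binding constant K was derived by the McGhee–von Hippel method from Scatchard plot data.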

A2780 [15] = assay: Cytotoxicity against human A2780 cells after 48 hrs by MTT assay; format: functional, cell-based; conditions: A2780, 48 h; summary of the method: as §1
Nucleic Acid [16] = assay: Ratio of daunomycin K to compound K for calf thymus DNA by spectrofluorimetry based McGhee von Hippel method; format: nucleic-acid assay; conditions: Bos taurus
Nucleic Acid [17] = assay: Binding affinity to calf thymus DNA assessed as bathochromic shift at 25 uM by UV-visible spectrophotometry; format: nucleic-acid assay; conditions: Bos taurus; summary of the method: as §2
HL-60 [18] = assay: Cytotoxicity against human HL60 cells after 48 hrs using trypan blue exclusion staining by DCC method; format: functional, cell-based; conditions: HL-60, 48 h
Summary of the method: (§3)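 For trypan blue dye-exclusion direct cell counting, HL-60 cells were seeded at 1 × 10⁵ cells/mL. Compound at 0–10 µM, or 1% DMSO control, was added after 24 h. Viable counts were taken after 24, 48 and 72 h. IC50 (50% inhibition of viability) came from growth curves, as mean ± S.D., n = 3.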

HL-60 [19] = assay: Drug uptake in human HL60 cells at 5 uM after 4 hrs by Hoechst staining based fluorescence microscopy; format: ADME, cell-based; conditions: hl-60, 4 h
Summary of the method: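 HL-60 cells were exposed to 5 µM for 4 h at 37 °C, 5% CO₂, then washed in PBS. Intrinsic blue fluorescence was viewed by optical and fluorescence microscopy. Untreated control cells were stained with Hoechst 33342 (10 µM, 10 min).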

HL-60 [20] = assay: Cytotoxicity against BSO pretreated human HL60 cells assessed as cell viability at 3 uM treated 6 hrs after BSO addition measured after 48 hrs by trypan blue exclusion assay; format: functional, cell-based
Summary of the method: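 HL-60 cells were pretreated 6 h with L-buthionine-sulfoximine (10 µM), then exposed to 1.5, 3.0 or 1.0 µM compound for 48 h. Viable cells were counted by trypan blue staining and expressed as percentage of all cells.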

HL-60 [21] = assay: Cytotoxicity against human HL60 cells after 72 hrs using trypan blue exclusion staining by DCC method; format: functional, cell-based; conditions: HL-60, 72 h; summary of the method: as §3

COC(=O)/C=C1\S/C(=N\c2c3ccccc3nc3ccccc23)N(C(C)(C)C)C1=O
Ratio (Nucleic Acid [1]): 10 | IC50 (L1210 [2]): 17.9 µM | Activity (HL-60 [3]): Active | IC50 (A2780 [4]): 23.7 µM | Tm (Nucleic Acid [5]): 74 °C | Activity (HL-60 [6]): Active | Activity (HL-60 [7]): inactive | IC50 (L1210 [8]): 20.9 µM | Activity (Nucleic Acid [9]): 31.2% | Drug uptake (A2780 [10]): Active | Ratio (Nucleic Acid [11]): 10 | IC50 (HL-60 [12]): 3.7 µM | IC50 (HL-60 [13]): 5.4 µM | K (Nucleic Acid [14]): 1.37 ×10⁶ /M | IC50 (A2780 [15]): > 30 µM | Ratio (Nucleic Acid [16]): 10 | Activity (Nucleic Acid [17]): Active | IC50 (HL-60 [18]): 3.5 µM | Drug uptake (HL-60 [19]): Active | Activity (HL-60 [20]): Active | IC50 (HL-60 [21]): 2.8 µM
